The structures appear in SMILES notation. Where “and” joins values, the source holds several entries; their conditions need not be identical. Equal entries are not always repeated.

This note sets out measurements from ChEMBL document CHEMBL1132587, “Synthesis and serotonergic activity of 3-[2-(pyrrolidin-1-yl)ethyl]indoles: potent agonists for the h5-HT1D receptor with high selectivity over the h5-HT1B receptor” (J Med Chem, 1999).

Assay [1] has as its target T1, 5-hydroxytryptamine receptor 1B (Homo sapiens, UniProt P28222). Nature of the assay: Displacement of [3H]5-HT binding from the cloned human 5-hydroxytryptamine 1B receptor stably expressed in CHO cells. The assay is classed as cell-based.
For assay [2], the target named is T2, 5-hydroxytryptamine receptor 1D (Homo sapiens, UniProt P28221). Nature of the assay: Stimulation of [35S]GTP-gamma-S, binding in CHO cells expressing the 5-hydroxytryptamine 1D receptor. The assay is classed as functional, cell-based. (GTPγS resists hydrolysis and so accumulates on activated G proteins.)
In assay [3] the target is T2, 5-hydroxytryptamine receptor 1D. Nature of the assay: Displacement of [3H]5-HT binding from the cloned human 5-hydroxytryptamine 1D receptor stably expressed in CHO cells. Type of assay: cell-based. Background: Loss of bound radioactivity is the signal in a displacement assay; it reports binding, not function.
In assay [4] the target is T3, 5-hydroxytryptamine receptor 1A (Homo sapiens, UniProt P08908).
T3 sequence (P08908 whole entry): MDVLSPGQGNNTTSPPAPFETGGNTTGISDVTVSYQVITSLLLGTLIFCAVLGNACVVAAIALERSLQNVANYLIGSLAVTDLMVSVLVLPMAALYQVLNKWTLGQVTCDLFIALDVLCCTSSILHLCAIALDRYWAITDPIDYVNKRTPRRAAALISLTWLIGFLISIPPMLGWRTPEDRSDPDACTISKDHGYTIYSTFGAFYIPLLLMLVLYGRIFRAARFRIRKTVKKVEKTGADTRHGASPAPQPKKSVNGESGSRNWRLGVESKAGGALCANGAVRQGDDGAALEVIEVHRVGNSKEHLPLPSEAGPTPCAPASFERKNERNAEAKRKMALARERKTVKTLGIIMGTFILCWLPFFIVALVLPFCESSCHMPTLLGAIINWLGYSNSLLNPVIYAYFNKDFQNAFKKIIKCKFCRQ
Nature of the assay: Affinity of compound towards 5-hydroxytryptamine 1A receptor was evaluated using radioligand binding technique.

Assay [5] has as its system Rattus norvegicus. Nature of the assay: Hepatic portal vein plasma concentration after oral administration. Type of assay: functional, organism-based. An outline of the steps: (§1)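 Fasted (≥12 h) rats, ~300 g, given 3 mg/kg orally in aqueous formulation (5 mL/kg); four rats per time point, isoflurane anaesthesia, hepatic portal vein blood at 0.5 or 2 h; plasma extracted (liquid-liquid or solid-phase) and analysed by reversed-phase HPLC with UV or fluorescence detection.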

Assay [6] addresses T1, 5-hydroxytryptamine receptor 1B. Nature of the assay: Affinity of compound towards 5-hydroxytryptamine 1B receptor was evaluated using radioligand binding technique.
Assay [7] concerns the target T2, 5-hydroxytryptamine receptor 1D. Description: Affinity of compound towards 5-hydroxytryptamine 1D receptor was evaluated using radioligand binding technique.
Assay [8] deals with Rattus norvegicus. Description: Hepatic portal vein plasma concentration after administration. The assay is classed as functional, organism-based. In outline: as §1
Assay [9] concerns the target 5-hydroxytryptamine receptor 2A (Rattus norvegicus) (UniProt P14842). Nature of the assay: Affinity of compound towards rat 5-hydroxytryptamine 2A receptor was evaluated using radioligand binding technique.

T1 sequence (P28222 whole entry): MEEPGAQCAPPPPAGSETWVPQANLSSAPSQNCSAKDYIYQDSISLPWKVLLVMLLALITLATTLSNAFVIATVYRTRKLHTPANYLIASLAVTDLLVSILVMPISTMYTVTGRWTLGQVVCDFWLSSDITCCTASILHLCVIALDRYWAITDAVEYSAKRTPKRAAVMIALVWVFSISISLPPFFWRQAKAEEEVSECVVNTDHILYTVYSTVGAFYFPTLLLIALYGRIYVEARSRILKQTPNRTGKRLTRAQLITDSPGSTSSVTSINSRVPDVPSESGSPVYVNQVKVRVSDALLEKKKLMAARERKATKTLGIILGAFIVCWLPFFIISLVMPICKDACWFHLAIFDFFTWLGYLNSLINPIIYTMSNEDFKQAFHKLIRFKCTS
T2 sequence (P28221 whole entry): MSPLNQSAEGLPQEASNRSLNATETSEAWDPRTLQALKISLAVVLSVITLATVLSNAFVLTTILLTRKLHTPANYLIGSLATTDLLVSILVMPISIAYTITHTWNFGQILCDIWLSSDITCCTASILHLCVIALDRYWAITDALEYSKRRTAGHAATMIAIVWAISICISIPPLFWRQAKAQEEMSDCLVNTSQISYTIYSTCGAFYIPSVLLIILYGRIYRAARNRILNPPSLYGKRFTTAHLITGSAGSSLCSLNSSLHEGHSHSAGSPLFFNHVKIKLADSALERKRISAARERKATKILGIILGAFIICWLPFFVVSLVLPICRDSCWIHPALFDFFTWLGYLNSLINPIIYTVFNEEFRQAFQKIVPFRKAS
Chain of 5-hydroxytryptamine receptor 2A (Rattus norvegicus) (P14842 whole entry, looked up): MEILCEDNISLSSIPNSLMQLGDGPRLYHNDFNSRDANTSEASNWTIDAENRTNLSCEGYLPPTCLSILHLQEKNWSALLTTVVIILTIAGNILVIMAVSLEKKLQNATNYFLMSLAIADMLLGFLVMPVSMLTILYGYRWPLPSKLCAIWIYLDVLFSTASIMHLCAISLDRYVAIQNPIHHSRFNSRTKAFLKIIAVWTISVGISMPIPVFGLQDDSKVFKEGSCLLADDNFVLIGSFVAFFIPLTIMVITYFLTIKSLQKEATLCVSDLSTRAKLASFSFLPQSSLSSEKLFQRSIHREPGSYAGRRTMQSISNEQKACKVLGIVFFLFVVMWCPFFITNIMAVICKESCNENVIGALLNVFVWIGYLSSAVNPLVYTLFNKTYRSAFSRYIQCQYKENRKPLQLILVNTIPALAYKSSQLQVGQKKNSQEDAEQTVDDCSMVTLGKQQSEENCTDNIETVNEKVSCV

Broadly, the IC50 is the midpoint of a concentration-inhibition curve. The low end stands for inhibition by little substance, the high end for a need for much substance. In general, EC50 refers to the concentration giving half of the maximal effect. High values mean a less potent agent, low ones a more potent agent. As for `c1ccc(CO[C@H]2CCN(CCc3c[nH]c4ccc(-n5cnnc5)cc34)C2)cc1`, the values for the half-maximal inhibitory concentration (IC50) in assay [1] and in [3] were 275 nM and 20 nM, respectively. In addition, in [2], a half-maximal response (EC50) required 31 nM.

With `CC(=O)N(Cc1ccccc1)C[C@@H]1CCN(CCc2c[nH]c3ccc(-n4cnnc4)cc23)C1`, the concentration for half-maximal inhibition (IC50) in [1] is 11 nM; in [3], 1.1 nM.

Turning to `c1ccc(CNC[C@@H]2CCN(CCc3c[nH]c4ccc(-n5cnnc5)cc34)C2)cc1`, the IC50 in [4] came out at 5.4 nM. In [2], this compound came in with a half-maximal effective concentration (EC50) of 0.8 nM. Further, the Plasma concentration in the assay with Rattus norvegicus [5] is less than 5 ng/mL.

As for `c1ccc(CCNC[C@@H]2CCN(CCc3c[nH]c4ccc(-n5cnnc5)cc34)C2)cc1`, the 50% inhibitory concentration (IC50) in assay [1] stood at 125 nM; in [3], 2.6 nM. Also, the EC50 in assay [2] worked out at 6.2 nM.

On to `C[C@H](NC[C@@H]1CCN(CCc2c[nH]c3ccc(-n4cnnc4)cc23)C1)c1ccccc1`, for which the IC50 in assay [1] is 41 nM; in [3], 0.45 nM. Further, a half-maximal effect in assay [2] (EC50) was put at 0.63 nM.

Consider `c1ccc(COC[C@@H]2CCN(CCc3c[nH]c4ccc(-n5cnnc5)cc34)C2)cc1`, for which the half-inhibitory concentration (IC50) in assay [1] turned out to be 85 nM.

Turning to `O[C@@H]1CCN(CCc2c[nH]c3ccc(-n4cnnc4)cc23)C1`, the figures for the concentration for half-maximal inhibition (IC50) in [1] and in [3] were 93 nM and 9 nM, respectively. The 50% effective concentration (EC50) in assay [2] came out at 7.8 nM.

As for `c1cc2[nH]cc(CCN3CCC3)c2cc1-n1cnnc1`, the figures for the 50% inhibitory concentration (IC50) in assay [1] and in [3] were 4.4 nM and 1.1 nM, respectively.

Consider `CC(=O)Nc1ccc(CNC[C@@H]2CCN(CCc3c[nH]c4ccc(-n5cnnc5)cc34)C2)cc1`, for which the IC50 came out at 165 nM in assay [1] and 12 nM in [3]. In addition, in [2], it took 10 nM to reach a half-maximal effect (EC50).

`CN(Cc1ccccc1)C[C@@H]1CCCN1CCc1c[nH]c2ccc(-n3cnnc3)cc12`: the IC50 in assay [1] turned out to be 15 nM; in assay [3] it was 0.8 nM. This compound also returned an EC50 in [2] of 3 nM.

Regarding `c1ccc(COC[C@@H]2CCN(CCCc3c[nH]c4ccc(-n5cnnc5)cc34)C2)cc1`, the results for the concentration for half-maximal inhibition (IC50) in assay [1] and in assay [3] were 33 nM and 2.1 nM, respectively.

As for `C=CCNC[C@@H]1CCN(CCc2c[nH]c3ccc(-n4cnnc4)cc23)C1`, the results for the concentration for half-maximal inhibition (IC50) in assay [1] and in [3] were 325 nM and 17 nM, respectively.

In the case of `c1ccc(CNC[C@@H]2CCN(CCc3c[nH]c4ccc(Cn5cncn5)cc34)C2)cc1`, the half-maximal inhibitory concentration (IC50) in assay [1] was 260 nM; in assay [3], 3.2 nM. In assay [2], this compound showed an EC50 of 4.9 nM. The Plasma concentration in the assay with Rattus norvegicus [5] is < 25 ng/mL and 55 ng/mL.

For `OC[C@@H]1CCN(CCc2c[nH]c3ccc(-n4cnnc4)cc23)C1`, the IC50 in assay [1] is 93 nM; in assay [3], 26 nM.

`c1ccc(NC[C@@H]2CCN(CCc3c[nH]c4ccc(-n5cnnc5)cc34)C2)cc1`: the IC50 in assay [1] stood at 87 nM; in assay [3], 9.1 nM.

With `c1cc(CNC[C@@H]2CCN(CCc3c[nH]c4ccc(-n5cnnc5)cc34)C2)co1`, the figures for the IC50 in assay [1] and in [3] were 12 nM and 0.45 nM, respectively. In assay [2], the EC50 was determined as 1.3 nM.

Consider `CC(C)(NC[C@@H]1CCN(CCc2c[nH]c3ccc(-n4cnnc4)cc23)C1)c1ccccc1`, for which the half-inhibitory concentration (IC50) in [1] came to 39 nM; in [3], 1 nM. Also, the half-maximal effective concentration (EC50) in [2] turned out to be 0.3 nM.

With `O=C1N[C@@H](Cc2ccc3[nH]cc(CCN4CC[C@@H](CNCc5ccccc5)C4)c3c2)CO1`, the IC50 in [4] came out at 17 nM; in [6], 49 nM; in assay [1] it was 49 nM; in assay [7], 0.35 nM; in assay [3], 0.35 nM; in [9], 3000 nM. The EC50 in assay [2] was 1.7 nM. In addition, in the assay with Rattus norvegicus [8], the Plasma concentration was < 2 ng/mL and 4 ng/mL.

`c1cc2[nH]cc(CCN3CCCC3)c2cc1-n1cnnc1`: the half-maximal inhibitory concentration (IC50) is 28 nM in [1] and 3.1 nM in [3]. It took 2.3 nM to reach a half-maximal effect in assay [2] (EC50).

With `CN(Cc1ccccc1)C[C@@H]1CCN(CCCc2c[nH]c3ccc(-n4cnnc4)cc23)C1`, the IC50 in assay [1] worked out at 59 nM; in assay [3], 4.2 nM.

With `C[C@H](NC[C@@H]1CCN(CCc2c[nH]c3ccc(C[C@H]4COC(=O)N4)cc23)C1)c1ccccc1`, the IC50 in assay [4] was found to be 8.7 nM; in assay [6], 50 nM; in assay [1], 49 nM; in [7], 0.3 nM; in [3], 0.3 nM; in assay [9], 2200 nM. In assay [2], this compound came in with an EC50 of 0.5 nM.

With `CN(Cc1ccccc1)C[C@@H]1CCN(CCc2c[nH]c3ccc(Cn4cncn4)cc23)C1`, the IC50 in assay [1] came to 575 nM; in assay [3], 7.7 nM. In assay [2], this compound displayed an EC50 of 11 nM. In the assay with Rattus norvegicus [5], the Plasma concentration is 39 ng/mL and 114 ng/mL.

Regarding `CNS(=O)(=O)Cc1ccc2[nH]cc(CCN3CC[C@@H](CNCc4ccccc4)C3)c2c1`, the IC50 in [4] was determined as 41 nM; in assay [6], 62 nM; in assay [1], 62 nM; in assay [7], 1.1 nM; in assay [3] it was 1.1 nM; in [9] it was 5800 nM. Further, a half-maximal response in [2] (EC50) required 3.5 nM.

As to `CN(Cc1ccccc1)C[C@@H]1CCN(CCc2c[nH]c3ccc(-n4cnnc4)cc23)C1`, the half-maximal inhibitory concentration (IC50) in [1] turned out to be 32 nM. Besides, in [2], the concentration giving a half-maximal response (EC50) was found to be 1.5 nM.

As for `CN(C)CCc1c[nH]c2ccc(-n3cnnc3)cc12`, in [1], the IC50 stood at 1.3 nM. Moreover, the EC50 in [2] was 0.4 nM.

With `c1cc(CNC[C@@H]2CCN(CCc3c[nH]c4ccc(-n5cnnc5)cc34)C2)ccn1`, the IC50 in assay [1] is 110 nM; in [3] it was 8.5 nM. Besides, a half-maximal response in [2] (EC50) required 9.5 nM.

Consider `c1ccc(CNC[C@H]2CCN(CCc3c[nH]c4ccc(-n5cnnc5)cc34)C2)cc1`, for which the IC50 in assay [1] was 47 nM.

With `C[C@@H](c1ccccc1)N(C)C[C@@H]1CCN(CCc2c[nH]c3ccc(Cn4cncn4)cc23)C1`, the IC50 was determined as 87 nM in assay [1] and 0.7 nM in assay [3]. Also, the concentration for a half-maximal effect (EC50) in [2] amounted to 4.5 nM.

In the case of `CN(Cc1ccccc1)C[C@@H]1CCN(CCc2c[nH]c3ccc(C[C@H]4COC(=O)N4C)cc23)C1`, the values for the half-inhibitory concentration (IC50) in assay [1] and in [3] were 69 nM and 1.7 nM, respectively. Besides, the EC50 in [2] turned out to be 3.2 nM.

As for `c1ccc(CNC[C@@H]2CCN(CCc3c[nH]c4ccc(-n5cnnc5)cc34)C2)nc1`, the results for the IC50 in assay [1] and in [3] were 48 nM and 3.6 nM, respectively.

Turning to `c1cncc(CNC[C@@H]2CCN(CCc3c[nH]c4ccc(-n5cnnc5)cc34)C2)c1`, the half-maximal inhibitory concentration (IC50) in assay [1] turned out to be 62 nM; in assay [3], 3.8 nM.

As to `c1ccc(COC[C@@H]2CCCN2CCc2c[nH]c3ccc(-n4cnnc4)cc23)cc1`, the IC50 is 2.7 nM in assay [1] and 0.81 nM in assay [3].

On to `C[C@H](NC[C@@H]1CCN(CCc2c[nH]c3ccc(Cn4cncn4)cc23)C1)c1ccccc1`, for which the IC50 in assay [1] was 305 nM; in assay [3], 2.5 nM. Also, the EC50 in assay [2] was determined as 3 nM.

Regarding `c1ccc(COC[C@H]2CCCN2CCc2c[nH]c3ccc(-n4cnnc4)cc23)cc1`, the IC50 in assay [1] was found to be 575 nM; in assay [3] it was 95 nM.

`CN(Cc1ccccc1)[C@@H]1CCN(CCc2c[nH]c3ccc(-n4cnnc4)cc23)C1`: the IC50 in assay [3] was 37 nM.

For the compound `C[C@@H](NC[C@@H]1CCN(CCc2c[nH]c3ccc(-n4cnnc4)cc23)C1)c1ccccc1`, the IC50 in assay [1] amounted to 74 nM; in assay [3] it was 0.72 nM. In assay [2], this compound returned an EC50 of 2.1 nM.

As to `c1coc(CNC[C@@H]2CCN(CCc3c[nH]c4ccc(-n5cnnc5)cc34)C2)c1`, the figures for the IC50 in assay [1] and in assay [3] were 20 nM and 1.5 nM, respectively. Besides, the EC50 in [2] came to 2.8 nM.
